Reference: ChEMBL document CHEMBL4312005, “Optimization of pyrrolizine-based Schiff bases with 4-thiazolidinone motif: Design, synthesis and investigation of cytotoxicity and anti-inflammatory potency” (Eur J Med Chem, 2020)

Experiments:
[1] = Selectivity index, ratio of IC50 for cytotoxicity against human MRC5 cells to IC50 for antiproliferative activity against human MCF7 cells; conditions: MRC5 cells versus MCF7 cells
[2] = Selectivity index, ratio of IC50 for cytotoxicity against human MRC5 cells to IC50 for antiproliferative activity against human A2780 cells; conditions: MRC5 cells versus A2780 cells
MCF7 [3] = assay: Cell cycle arrest in human MCF7 cells assessed as subG1 accumulation at 10 uM incubated for 24 hrs by propidium iodide based flow cytometry (reference value: 0.6 to 3 %); type: functional
MCF7 [4] = assay: Cell cycle arrest in human MCF7 cells assessed as G1 accumulation at 1 uM incubated for 24 hrs by propidium iodide based flow cytometry (reference value: 49.6 to 55.1 %); type: functional
MCF7 [5] = assay: Cell cycle arrest in human MCF7 cells assessed as G1 accumulation at 5 uM incubated for 24 hrs by propidium iodide based flow cytometry (reference value: 49.6 to 55.1 %); type: functional
MCF7 [6] = assay: Cell cycle arrest in human MCF7 cells assessed as G1 accumulation at 10 uM incubated for 24 hrs by propidium iodide based flow cytometry (reference value: 49.6 to 55.1 %); type: functional
MCF7 [7] = assay: Cell cycle arrest in human MCF7 cells assessed as S phase accumulation at 1 uM incubated for 24 hrs by propidium iodide based flow cytometry (reference value: 17.3 to 28.5 %); type: functional
MCF7 [8] = assay: Cell cycle arrest in human MCF7 cells assessed as S phase accumulation at 5 uM incubated for 24 hrs by propidium iodide based flow cytometry (reference value: 17.3 to 28.5 %); type: functional
MCF7 [9] = assay: Cell cycle arrest in human MCF7 cells assessed as S phase accumulation at 10 uM incubated for 24 hrs by propidium iodide based flow cytometry (reference value: 17.3 to 28.5 %); type: functional
MCF7 [10] = assay: Cell cycle arrest in human MCF7 cells assessed as G2/M phase accumulation at 1 uM incubated for 24 hrs by propidium iodide based flow cytometry (reference value: 17.2 to 26.8 %); type: functional
MCF7 [11] = assay: Cell cycle arrest in human MCF7 cells assessed as G2/M phase accumulation at 5 uM incubated for 24 hrs by propidium iodide based flow cytometry (reference value: 17.2 to 26.8 %); type: functional
MCF7 [12] = assay: Induction of apoptosis in human MCF7 cells assessed as viable cells at 1 uM incubated for 24 hrs by annexin V FITC and propidium iodide staining based flow cytometry (reference value: 76 to 95.9 %); type: functional; conditions: MCF7, 24 h, read-out: Activity
MCF7 [13] = assay: Induction of apoptosis in human MCF7 cells assessed as viable cells at 5 uM incubated for 24 hrs by annexin V FITC and propidium iodide staining based flow cytometry (reference value: 76 to 95.9 %); type: functional; conditions: MCF7, 24 h, read-out: Activity
MCF7 [14] = assay: Induction of apoptosis in human MCF7 cells assessed as viable cells at 10 uM incubated for 24 hrs by annexin V FITC and propidium iodide staining based flow cytometry (reference value: 76 to 95.9 %); type: functional; conditions: MCF7, 24 h, read-out: Activity
MCF7 [15] = assay: Induction of apoptosis in human MCF7 cells assessed as early apoptotic cells at 1 uM incubated for 24 hrs by annexin V FITC and propidium iodide staining based flow cytometry (reference value: 0 to 9 %); type: functional
MCF7 [16] = assay: Induction of apoptosis in human MCF7 cells assessed as early apoptotic cells at 5 uM incubated for 24 hrs by annexin V FITC and propidium iodide staining based flow cytometry (reference value: 0 to 9 %); type: functional
MCF7 [17] = assay: Induction of apoptosis in human MCF7 cells assessed as early apoptotic cells at 10 uM incubated for 24 hrs by annexin V FITC and propidium iodide staining based flow cytometry (reference value: 0 to 9 %); type: functional
MCF7 [18] = assay: Induction of apoptosis in human MCF7 cells assessed as late apoptotic cells at 1 uM incubated for 24 hrs by annexin V FITC and propidium iodide staining based flow cytometry (reference value: 0 to 2.5 %); type: functional
MCF7 [19] = assay: Induction of apoptosis in human MCF7 cells assessed as late apoptotic cells at 5 uM incubated for 24 hrs by annexin V FITC and propidium iodide staining based flow cytometry (reference value: 0 to 2.5 %); type: functional
MCF7 [20] = assay: Induction of apoptosis in human MCF7 cells assessed as late apoptotic cells at 10 uM incubated for 24 hrs by annexin V FITC and propidium iodide staining based flow cytometry (reference value: 0 to 2.5 %); type: functional
MCF7 [21] = assay: Induction of apoptosis in human MCF7 cells assessed as necrotic cells at 1 uM incubated for 24 hrs by annexin V FITC and propidium iodide staining based flow cytometry (reference value: 4.1 to […]); type: functional
MCF7 [22] = assay: Induction of apoptosis in human MCF7 cells assessed as necrotic cells at 5 uM incubated for 24 hrs by annexin V FITC and propidium iodide staining based flow cytometry (reference value: 4.1 to […]); type: functional
MCF7 [23] = assay: Induction of apoptosis in human MCF7 cells assessed as necrotic cells at 10 uM incubated for 24 hrs by annexin V FITC and propidium iodide staining based flow cytometry (reference value: 4.1 to […]); type: functional
MCF7 [24] = assay: Induction of apoptosis in human MCF7 cells incubated for 24 hrs by annexin V FITC and propidium iodide staining based flow cytometry; type: functional, cell-based
MCF7 [25] = assay: Antiproliferative activity against human MCF7 cells assessed as cell viability at 5 uM incubated for 48 hrs by MTT assay (reference value: 100 %); type: functional; conditions: MCF7, 48 h, read-out: Activity
In short: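 Preliminary single-dose screen by MTT assay. MCF-7 cells grown in DMEM/10% FBS were exposed to 5 μM compound for 48 h, and growth% was determined. Values are mean ± S.D., n = 6.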

[26] = Selectivity index, ratio of IC50 for cytotoxicity against human MRC5 cells to IC50 for antiproliferative activity against human HT-29 cells; conditions: MRC5 cells versus HT-29 cells
Rattus norvegicus [27] = assay: Antiinflammatory activity against albino rats assessed as inhibition of carrageenan-induced paw edema at 0.5 mmol, po measured after 2 hrs relative to control; type: functional
In short: (§1)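 Carrageenan rat paw edema (Winter method) in male and female adult albino rats (100-140 g). […] Swelling inhibition expressed as % of control at 2-4 h after carrageenan injection.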

Rattus norvegicus [28] = assay: Antiinflammatory activity against albino rats assessed as inhibition of carrageenan-induced paw edema at 0.5 mmol, po measured after 4 hrs relative to control; type: functional; in short: as §1

Row | Structure (SMILES) | selectivity ratio [1] | selectivity ratio [2] | Activity (MCF7 [3]) | Activity (MCF7 [4]) | Activity (MCF7 [5]) | Activity (MCF7 [6]) | Activity (MCF7 [7]) | Activity (MCF7 [8]) | Activity (MCF7 [9]) | Activity (MCF7 [10]) | Activity (MCF7 [11]) | viability at 1 µM (MCF7 [12]) | viability at 5 µM (MCF7 [13]) | viability at 10 µM (MCF7 [14]) | Activity (MCF7 [15]) | Activity (MCF7 [16]) | Activity (MCF7 [17]) | Activity (MCF7 [18]) | Activity (MCF7 [19]) | Activity (MCF7 [20]) | further results
1 | CCC1SCC(=O)N1c1c(C#N)c2n(c1C(=O)Nc1ccccc1)CCC2 (stereo unspecified) | 3 to 15 | 3 to 15 | 8.9% | 56.4% | 59.4% | 59.1% | 20.6% | 17.8% | 14.2% | 15.6% | 15.8% | 80.1% | 77.8% | 66.6% | 11.5% | 14.3% | 19.5% | 7.5% | 6.9% | 10.3% | Activity (MCF7 [21]): 1%; Activity (MCF7 [22]): 0.9%; Activity (MCF7 [23]): 3.7%; Activity (MCF7 [24]): Dose-dependent effect
2 | CC(C)C/C=N/c1c(C#N)c2n(c1C(=O)Nc1ccc(Br)cc1)CCC2 | 39 to 258 | 39 to 258 | 0.7% | 30.8% | 30.2% | 29.6% | 55.6% | 55.1% | 55.2% | 12.4% | 14.4% | 55.4% | 58.9% | 57.6% | 13.3% | 16.5% | 15.6% | 10.5% | 11.2% | 12.2% | viability at 5 µM (MCF7 [25]): 56%; selectivity ratio [26]: 39 to 258; inhibition (INH) (Rattus norvegicus [27]): 18.13%; inhibition (INH) (Rattus norvegicus [28]): 30.82%; Activity (MCF7 [21]): 20.8%; Activity (MCF7 [22]): 13.4%; Activity (MCF7 [23]): 14.7%
